Consider four compounds from PMC13080778 (The Journal of general physiology, 2026).

As a reminder, the IC50 is the point on the concentration scale where inhibition reaches its midpoint. In general, inhibition refers to the change of the read-out against control, counted positive when it falls.

SMILES strings stand for the structures. Several values for one entry are separate records, joined by “and”; a condition that tells them apart may be missing. Equal entries are not always repeated. Structures can show the parent of a compound that is named as a salt. Marks after values point to notes of the source that are not given here.

One data set has as its target CaV3.2 (Homo sapiens, UniProt O95180). Put plainly: Whole-cell patch-clamp of Ca2+ currents. It counts as cell-based. In outline: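 HEK293T cells co-transfected (Fugene 6) with CaV3.2 plus β2x13, α2δ-4 and eGFP; whole-cell recordings at room temperature 36–72 h later, 4–8 MΩ pipettes, 50–70% series-resistance compensation, P/−4 leak subtraction. Compound perfused in external solution (vehicle ≤1% DMSO); 0.1 Hz currents, steady-state % inhibition vs vehicle fitted by inhibitor–response regression (0–100 constrained). Boltzmann fits of I–V give Gmax, Vh, k, Vrev.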

Data set [1] concerns the target CaV1.4 (Homo sapiens, UniProt O60840). It counts as cell-based. The settings on record: for IC50: inhibition of ICa, Hill fit.
The test system of data set [2] is Cav1.4 ICa in mouse cones. The note with it: 5 μM, ref Davison et al., 2022; cited from earlier work.
A further data set has as its system three CaV3 subtypes. The note with it: ref Tringham et al., 2012; cited from earlier work.
Another data set has as its target CaV1.4 T1007Y (Homo sapiens, UniProt O60840, T1007Y). Put plainly: Whole-cell patch-clamp of ICa in HEK293T cells, CaV1.4 T1007Y mutant. It counts as cell-based. A general note: The patch-clamp technique gives a direct electrical read-out from membranes.
For data set [3], the system named is Cav1.4. The note with it: ref Koschak et al., 2003; cited from earlier work.
In the next data set the target is CaV1.4 M1004A (Homo sapiens, UniProt O60840, M1004A). Put plainly: Whole-cell patch-clamp of ICa in HEK293T cells, CaV1.4 M1004A mutant. It counts as cell-based.
A further data set has as its target CaV1.4 M1129A (Homo sapiens, UniProt O60840, M1129A). Put plainly: Whole-cell patch-clamp of ICa in HEK293T cells, CaV1.4 M1129A mutant. It counts as cell-based.
The target of another data set is CaV1.4 M1426A (Homo sapiens, UniProt O60840, M1426A). Put plainly: Whole-cell patch-clamp of ICa in HEK293T cells, CaV1.4 M1426A mutant. It counts as cell-based.
Data set [4] deals with CaV1.2 (Oryctolagus cuniculus, UniProt P15381). Description: Whole-cell patch-clamp of ICa in HEK293T cells transfected with CaV1.2. The note with it: CaV1.2 WT. It counts as cell-based, rabbit.
The target in the next data set is CaV1.2 V1063M (Oryctolagus cuniculus, UniProt P15381, V1063M). Put plainly: Whole-cell patch-clamp of ICa in HEK293T cells, CaV1.2 V1063M mutant. It counts as cell-based, rabbit.
The subject of the next data set is CaV3 channels. The settings on record: ref Xiang et al., 2011; cited from earlier work.
Data set [5] has as its system Cav1.2. The note with it: ref Wei et al., 2024; cited from earlier work.
[6] abbreviates: CaV3.2, drug at 100 nM, mean ± SEM or median.
Where [7] appears, read: CaV3.2, inhibition of ICa, Hill fit, mean ± SEM.
[8] abbreviates: CaV1.4, drug at 5 µM, Vhold −90 mV.

Chain of CaV3.2 (O95180 whole entry, the tested form may be a part): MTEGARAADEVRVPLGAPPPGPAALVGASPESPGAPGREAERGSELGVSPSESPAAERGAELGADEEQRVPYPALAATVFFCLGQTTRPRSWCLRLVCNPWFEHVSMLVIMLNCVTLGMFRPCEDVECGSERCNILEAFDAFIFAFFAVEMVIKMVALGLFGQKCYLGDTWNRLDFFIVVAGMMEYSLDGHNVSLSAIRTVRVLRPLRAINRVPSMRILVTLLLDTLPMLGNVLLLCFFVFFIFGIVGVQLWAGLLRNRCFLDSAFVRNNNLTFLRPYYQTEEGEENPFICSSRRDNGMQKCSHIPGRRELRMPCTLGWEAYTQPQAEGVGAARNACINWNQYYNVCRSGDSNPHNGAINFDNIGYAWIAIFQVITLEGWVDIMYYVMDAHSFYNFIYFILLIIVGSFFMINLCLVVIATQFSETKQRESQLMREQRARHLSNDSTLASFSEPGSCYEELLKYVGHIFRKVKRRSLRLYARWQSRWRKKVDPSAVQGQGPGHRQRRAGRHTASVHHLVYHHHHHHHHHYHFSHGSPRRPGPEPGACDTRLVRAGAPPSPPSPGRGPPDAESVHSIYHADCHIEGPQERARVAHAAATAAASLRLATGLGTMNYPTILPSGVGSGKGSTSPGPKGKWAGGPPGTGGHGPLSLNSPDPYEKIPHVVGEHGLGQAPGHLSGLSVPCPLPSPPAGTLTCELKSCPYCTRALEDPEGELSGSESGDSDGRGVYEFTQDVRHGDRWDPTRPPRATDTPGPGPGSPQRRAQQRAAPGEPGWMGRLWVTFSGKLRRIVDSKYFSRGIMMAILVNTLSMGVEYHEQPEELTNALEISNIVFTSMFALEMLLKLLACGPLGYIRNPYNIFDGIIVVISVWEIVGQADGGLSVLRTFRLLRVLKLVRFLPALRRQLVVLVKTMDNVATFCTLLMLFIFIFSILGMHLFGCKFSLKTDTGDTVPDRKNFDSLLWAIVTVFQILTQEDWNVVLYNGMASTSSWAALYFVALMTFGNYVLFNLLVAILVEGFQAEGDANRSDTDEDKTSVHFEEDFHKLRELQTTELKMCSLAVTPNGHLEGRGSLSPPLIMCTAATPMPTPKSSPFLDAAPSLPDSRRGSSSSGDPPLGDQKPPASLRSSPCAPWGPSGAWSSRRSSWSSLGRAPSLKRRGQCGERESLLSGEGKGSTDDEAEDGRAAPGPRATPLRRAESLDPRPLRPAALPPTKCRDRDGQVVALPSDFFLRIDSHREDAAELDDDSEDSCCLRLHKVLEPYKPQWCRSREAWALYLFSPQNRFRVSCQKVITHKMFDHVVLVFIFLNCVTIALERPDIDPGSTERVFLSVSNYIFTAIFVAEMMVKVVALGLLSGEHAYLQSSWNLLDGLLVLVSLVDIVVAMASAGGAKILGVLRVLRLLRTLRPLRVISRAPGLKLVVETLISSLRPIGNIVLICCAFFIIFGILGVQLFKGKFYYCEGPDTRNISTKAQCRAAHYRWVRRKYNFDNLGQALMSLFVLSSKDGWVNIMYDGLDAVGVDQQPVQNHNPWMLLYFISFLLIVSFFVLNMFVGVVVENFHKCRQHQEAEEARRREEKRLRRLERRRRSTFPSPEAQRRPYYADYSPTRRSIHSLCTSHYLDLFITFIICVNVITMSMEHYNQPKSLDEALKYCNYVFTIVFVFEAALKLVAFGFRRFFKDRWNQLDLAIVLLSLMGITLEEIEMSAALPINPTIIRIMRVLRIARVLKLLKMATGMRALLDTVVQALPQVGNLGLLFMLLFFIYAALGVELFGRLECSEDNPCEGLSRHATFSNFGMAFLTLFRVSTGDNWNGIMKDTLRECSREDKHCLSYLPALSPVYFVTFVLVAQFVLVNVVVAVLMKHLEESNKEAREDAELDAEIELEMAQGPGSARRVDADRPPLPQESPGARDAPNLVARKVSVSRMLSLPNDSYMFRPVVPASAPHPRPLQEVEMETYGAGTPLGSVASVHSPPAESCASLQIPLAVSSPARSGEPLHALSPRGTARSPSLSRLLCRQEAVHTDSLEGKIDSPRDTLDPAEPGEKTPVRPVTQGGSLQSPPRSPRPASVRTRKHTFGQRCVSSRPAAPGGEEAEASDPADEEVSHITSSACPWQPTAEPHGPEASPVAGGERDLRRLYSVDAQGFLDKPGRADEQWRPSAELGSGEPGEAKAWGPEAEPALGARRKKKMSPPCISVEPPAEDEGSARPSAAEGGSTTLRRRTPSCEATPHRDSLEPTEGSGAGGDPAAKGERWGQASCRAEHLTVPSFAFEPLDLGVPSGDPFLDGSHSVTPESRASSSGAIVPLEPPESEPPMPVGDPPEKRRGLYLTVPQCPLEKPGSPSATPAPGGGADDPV

On to `CC(C)(C)NC(=O)CN1CCC(CNC(=O)c2cc(F)cc(Cl)c2)CC1` [Z944], for which the Vrev on CaV3.2 (CaV3.2, drug at 100 nM) is listed as 42.96 ± 1.86 mV; at CaV1.4 [1] (setting [8]), 60.73 ± 4.72 mV. The “inhibition of the peak ICa amplitude” value against CaV3.2 (CaV3.2, drug at 100 nM) is ~ 40%. Besides, the Gmax on CaV3.2 (CaV3.2, drug at 100 nM, Boltzmann fit of I-V, mean ± SEM or median) was found to be 0.55 ± 0.13 nS/pF; on CaV1.4 [1] (setting [8]) it was 0.0845 ± 0.0387 nS/pF. Also, the Vh on CaV3.2 (setting [6]) is -33.47 ± 3.65 mV; at CaV1.4 [1] (setting [8]) it was -6.10 ± 1.54 mV. In addition, the k was 6.75^† mV at CaV3.2 (setting [6]) and 8.89 ± 0.50 mV at CaV1.4 [1] (setting [8]). Also, the “Hill Slope” value on CaV3.2 (CaV3.2, dose-response fit) was determined as 0.82 ± 0.10; on CaV1.4 [1] (CaV1.4 WT, dose-response fit), 0.22 ± 0.04. In addition, the figures for the IC50 against CaV3.2 (setting [7]), at CaV3.2 (CaV3.2 ICa) and on CaV1.4 [1] (CaV1.4 WT) were 0.26 ± 0.04 µM, approximately 0.265 µM and 31.5 ± 21 µM, respectively. Besides, at CaV1.4 [1] (Cav1.4 versus Cav3.2), the “IC50 for Cav1.4 higher than that for Cav3.2” value is listed as ~ 100 fold. For the same compound, the “effect on amplitude of Cav1.4 ICa” value in data set [2] is “increased the amplitude”. Further, the “affinity for CaV3 subtypes higher than for CaV2.2 and CaV1.2” value with three CaV3 subtypes is reported as 70-100 times.
In the case of `COC(=O)C1=C(C)NC(C)=C(C(=O)OC(C)C)C1c1cccc2nonc12` (stereo not shown) [isradipine], the inhibition at 1 µM on CaV1.4 [1] (HEK-293T, read-out: inhibition of ICa amplitude) is approximately 78%; on CaV1.4 T1007Y (HEK-293T, read-out: inhibition of ICa) it was approximately 17%. The “increase in the extent of block on shifting Vhold from −90 mV to −50 mV” value in the data set on Cav1.4 [3] is ~ 80%.
`CC(C)(C)CCN1C[C@@H]2C(CNC(=O)c3cc(Cl)cc(Cl)c3)[C@@H]2C1` (stereo partly shown) [ML218, ML218 hydrochloride]: the IC50 against CaV3.2 (setting [7]) was 0.0237 ± 0.0025 µM; against CaV3.2 (CaV3.2 ICa), approximately 0.024 µM; against CaV1.4 [1] (CaV1.4 WT), 2.1 ± 0.51 µM; on CaV1.4 T1007Y (CaV1.4 T1007Y), ~20 µM and 20 µM; against CaV1.4 M1004A it was 310 ± 190 µM; at CaV1.4 M1129A it was 0.45 ± 0.16 µM. The IC50 at CaV1.4 M1426A is 15 ± 2.9 µM; on CaV1.2 [4] it was ~37 µM and 37 µM; against CaV1.2 V1063M, 120 ± 60 µM; with CaV3 channels it was less than 0.5 µM.
For `COC(=O)C1=C(C)NC(C)=C(C(=O)OC2CCCN(Cc3ccccc3)C2)C1c1cccc([N+](=O)[O-])c1` (stereo not shown) [benidipine], the “higher potency compared to nifedipine” value in the data set with Cav1.2 [5] is recorded as 10 fold.
